In PubChem BioAssay:
Inconclusive results are not listed.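 Rule for the calls, unless noted: active = inhibition over a set limit, the all-compound mean plus 3 SD, in both replicate runs; inconclusive = over that limit in just one replicate run; inactive = at or under that limit in both runs.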

Key:
[1] = OD615 S. cerevisiae growth inhibition, permissive medium, pilot counter-assay, permissive growth control for S. cerevisiae lifespan shortening project (AID 705;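 active = growth inhibition above 25% in both replicates, a cutoff set 3 SD above the mean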); conditions: OD615, 24 h, at 10 µM, hits give high values
Procedure, shortened: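 assay system = Saccharomyces cerevisiae strain carrying genetically modified DeaD replicative-lifespan system | medium = SC raffinose/galactose permissive medium | dosing = 10 µM single dose, 0.25% DMSO | schedule = 24 h compound exposure at 30 °C after 4 h pre-growth | measured by = OD at 615 nm | read-out basis = growth inhibition from lowered OD615 after 24 h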

[2] = Restrictive medium S. cerevisiae growth inhibition, OD615, pilot screen of yeast lifespan reduction project, restrictive growth control (AID 706;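 active = growth inhibition above a set limit, 3 SD over mean compound inhibition, in both replicates, cut at about 43% in these data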;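 note: modified DeaD lifespan yeast strain shifted to restrictive glucose medium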); conditions: OD615, 48 h, at 10 µM, hits give high values
Procedure, shortened: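 Buffer or medium: CSMM-D glucose medium. Material: genetically modified Saccharomyces cerevisiae, DeaD replicative lifespan assay strain. Times: 48 h compound exposure at 30 °C. Measured by: optical density at 615 nm.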

[3] = viability gain of MRP-1-high H69AR cells under doxorubicin, pilot screen, MRP-1 activator project, CellTiter-Glo, duplicate (AID 807;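 active = viability increase at or above a cutoff of the median across tested compounds plus 3 SD, cut at about 8.5% in these data, passing the limit was not always enough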;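 note: compound pretreatment 18-22 h then 72 h combined with doxorubicin; 0% = doxorubicin alone and 100% = vehicle without doxorubicin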); conditions: H69AR viability with doxorubicin, CellTiter-Glo luminescence; at 10 µM; hits give high values
[4] = growth suppression of beta-catenin knockout HCT116, pilot screen, human colon tumor cells (AID 823;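 active = cell viability at or below a set limit in both duplicate runs, the limit being the all-compound median minus 4 SD, cut at about 23% in these data, passing the limit was not always enough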;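 note: 0% = wells killed by 20 µM Hyamine and 100% = untreated DMSO cell wells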); conditions: CellTiter-Glo, 60 h, at 10 µM, hits give low values
[5] = growth suppression of PTEN-deleted HCT116, pilot screen, cell-based, HCT116 clonal line, CellTiter-Glo (AID 824;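 active = viability at or below 27.92% in each of two runs, the all-compound median minus 4 SD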;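 note: 0% = 20 µM Hyamine control and 100% = vehicle cell control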); conditions: 60 h, at 10 µM, hits give low values
[6] = inhibitors of the yeast RAM network, pilot screen, dse1pr::URA3 reporter, 5-FOA selection (AID 869);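 note: 0% = DMSO wells with no growth and 100% = 10 µM 1-NA-PP1 with full growth; RAM network block rescues cells from 5-FOA so hits raise OD615 growth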; conditions: S. cerevisiae dse1pr::URA3 5-FOA growth, OD615, 2 d; at 10 µM; hits give high values; strain carries analog-sensitive mutant Cbk1 kinase
[7] = RAM signaling pathway blockade in yeast – S. cerevisiae, Pdr1DBD-CYC8 efflux-inhibited sensitized strain, primary screen (AID 1298;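 active = RAM network inhibition above 8.4% in each of two replicates, 3 SD over the compound average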;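 note: 0% = DMSO untreated cells without growth and 100% = 10 µM 1-NA-PP1 full growth; higher means more yeast growth rescued from 5-FOA killing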); conditions: S. cerevisiae cbk1-as DSE1-URA3 strain, 5-FOA growth OD615, 2 d; at 50 µM; hits give high values

COc1ccc(-n2c(Cn3c(=O)sc4ccccc43)nnc2SC)cc1
inactive: growth inhibition [1] -12.1% | growth inhibition [2] -8.38% | viability increase [3] -2.26% | viability [4] 101% | viability [5] 89.6% | inhibition [6] 2.47% | RAM network inhibition [7] 1.33%

CCOc1ccc(C2c3c(oc4cc(C)c(C)cc4c3=O)C(=O)N2CCCN2CCOCC2)cc1 (centres undefined)
inactive: growth inhibition [1] -1.96% | growth inhibition [2] -6.06% | viability increase [3] -3.05% | viability [4] 94.1% | viability [5] 94.6% | inhibition [6] 0.615% | RAM network inhibition [7] 2.24%

Nc1ccc(Nc2ccccc2)c(Cl)c1
inactive: growth inhibition [1] -1.62% | growth inhibition [2] 19% | viability increase [3] -7.58% | viability [4] 94.7% | viability [5] 97.8% | inhibition [6] 2.79% | RAM network inhibition [7] 4.55%

Cc1cc(C)cc(Nc2cc(C)nc3nc(C)nn23)c1
inactive: growth inhibition [1] -3.56% | growth inhibition [2] 11.6% | viability increase [3] -2.41% | viability [4] 95.9% | viability [5] 90.8% | inhibition [6] 1.87% | RAM network inhibition [7] -0.26%

Cc1ccc(OCCn2c(C)c(/C=N/n3cnnc3)c3ccccc32)cc1
inactive: growth inhibition [1] 8.46% | growth inhibition [2] 22.9% | viability increase [3] -6.55% | viability [4] 81.5% | viability [5] 76% | inhibition [6] 0.8% | RAM network inhibition [7] 1.89%

COc1ccc(-n2c(SCC(=O)Nc3nccs3)nc3c(c2=O)SC(C)C3)cc1 (centres undefined)
inactive: growth inhibition [1] -7.21% | growth inhibition [2] -3.74% | viability increase [3] -2.46% | viability [4] 97.1% | viability [5] 93% | inhibition [6] 1.56% | RAM network inhibition [7] 7.02%

Fc1ccc(Cc2nnc(-c3cccs3)o2)cc1
inactive: growth inhibition [1] -20.1% | growth inhibition [2] -0.63% | viability increase [3] 0.11% | viability [4] 104% | viability [5] 97.8% | inhibition [6] 1.93% | RAM network inhibition [7] 12.2%

COCCn1c(SCC(N)=O)nc2c(c1=O)SC(C)C2 (centres undefined)
inactive: growth inhibition [1] -1.48% | growth inhibition [2] -3.57% | viability increase [3] 0.08% | viability [4] 99.4% | viability [5] 97% | inhibition [6] 1.84% | RAM network inhibition [7] 5.52%

CCCCOc1cccc(C2(C(=O)O)CCCC2)c1
inactive: growth inhibition [1] -6.28% | growth inhibition [2] 4.47% | viability increase [3] -1.49% | viability [4] 99% | viability [5] 94.5% | inhibition [6] 1.21% | RAM network inhibition [7] 4.01%

Cc1ccc(N2C(=O)CC(N3CCN(C4CCc5ccccc5C4)CC3)C2=O)cc1 (centres undefined)
inactive: growth inhibition [1] -2.06% | growth inhibition [2] 1.44% | viability increase [3] -2.69% | viability [4] 102% | viability [5] 98.2% | inhibition [6] 0.215% | RAM network inhibition [7] 6.5%

COC(=O)c1cc(Nc2cc(C)nc3ncnn23)cc(C(=O)OC)c1
inactive: growth inhibition [1] 7.62% | growth inhibition [2] 11% | viability increase [3] -3.2% | viability [4] 108% | viability [5] 97.1% | inhibition [6] 1.31% | RAM network inhibition [7] 1.36%

COc1ccc(-c2nc(CS(=O)CC(=O)NCc3ccco3)c(C)o2)cc1 (centres undefined)
inactive: growth inhibition [1] -8.38% | growth inhibition [2] 17.3% | viability increase [3] -4.45% | viability [4] 92.5% | viability [5] 100% | inhibition [6] 1.88% | RAM network inhibition [7] 0.58%

CCOc1ccc(NC(=O)CN(c2ccc(OC)cc2)S(C)(=O)=O)cc1
inactive: growth inhibition [1] 6.96% | growth inhibition [2] -0.54% | viability increase [3] 0.19% | viability [4] 98.1% | viability [5] 98.8% | inhibition [6] 1.7% | RAM network inhibition [7] 4.91%

Brc1ccc(C2Nc3cccc4cccc(c34)N2)o1
inactive: growth inhibition [1] -13.8% | growth inhibition [2] -9.64% | viability increase [3] -0.34% | viability [4] 85.9% | viability [5] 92.5% | inhibition [6] 2.66% | RAM network inhibition [7] 1.71%

CC(CNC(=O)c1ccc(Br)o1)NC(=O)c1ccc(Br)o1 (centres undefined)
inactive: growth inhibition [1] -0.8% | growth inhibition [2] 2.43% | viability increase [3] -0.71% | viability [4] 99% | viability [5] 97.8% | inhibition [6] 1.46% | RAM network inhibition [7] 1.17%

COc1ccc(C(=O)NCC(c2cccnc2)N2CCN(c3ccccc3OC)CC2)cc1OC (centres undefined)
inactive: growth inhibition [1] -7.95% | growth inhibition [2] -2.41% | viability increase [3] -3.05% | viability [4] 89.4% | viability [5] 91% | inhibition [6] 1.16% | RAM network inhibition [7] 2.21%

CC(CCc1ccccc1)NC(=O)c1nnc(Cc2ccc(F)cc2)o1 (centres undefined)
inactive: growth inhibition [1] -3.78% | growth inhibition [2] 7.46% | viability increase [3] 0% | viability [4] 95.2% | viability [5] 95.2% | inhibition [6] 0.95% | RAM network inhibition [7] 1.1%

COc1ccc(C2=NOC(C(=O)N3CCN(c4ccccc4OC)CC3)C2)cc1 (centres undefined)
inactive: growth inhibition [1] -7.36% | growth inhibition [2] 0.135% | viability increase [3] 2.8% | viability [4] 99.9% | viability [5] 88.5% | inhibition [6] 2.17% | RAM network inhibition [7] 4.09%

CCN(CCCNC(=O)Cn1ncc2c(=O)oc3ccccc3c21)c1cccc(C)c1
inactive: growth inhibition [1] 1.03% | growth inhibition [2] 9.37% | viability increase [3] -2.09% | viability [4] 89.9% | viability [5] 87.5% | inhibition [6] 2.57% | RAM network inhibition [7] 3.72%

NC(=O)NC1CCCc2c1[nH]c1ccc(Cl)cc21 (centres undefined)
inactive: growth inhibition [1] 1.64% | growth inhibition [2] 3.78% | viability increase [3] 0.04% | viability [4] 89.9% | viability [5] 87.3% | inhibition [6] 1.15% | RAM network inhibition [7] 0.26%

C=CCn1c(N(C)C)nc2c1c(=O)[nH]c(=O)n2C
inactive: growth inhibition [1] -8.42% | growth inhibition [2] -12.5% | viability increase [3] 1.25% | viability [4] 109% | viability [5] 100% | inhibition [6] 2.38% | RAM network inhibition [7] 4.26%

C=CCOC(=O)C1=C(C)NC(=O)NC1c1ccc(OC(=O)c2ccco2)c(OC)c1 (centres undefined)
inactive: growth inhibition [1] -6.37% | growth inhibition [2] -18.3% | viability increase [3] -0.16% | viability [4] 93.6% | viability [5] 96.4% | inhibition [6] 0.145% | RAM network inhibition [7] 2.71%

CCOC12NC(=O)CC(=O)N1C(c1ccccc1)=CS2 (centres undefined)
inactive: growth inhibition [1] -16% | growth inhibition [2] -6.23% | viability increase [3] 2.97% | viability [4] 100% | viability [5] 104% | inhibition [6] 1.85% | RAM network inhibition [7] 6.38%

O=C(CC(c1ccccc1)c1ccccc1)Nc1ncn[nH]1
inactive: growth inhibition [1] -5.6% | growth inhibition [2] 9.86% | viability increase [3] 4.51% | viability [4] 100% | viability [5] 90.1% | inhibition [6] -0.035% | RAM network inhibition [7] 3.78%

Cc1n[nH]c(=O)nc1NCc1ccccc1
inactive: growth inhibition [1] -8.25% | growth inhibition [2] -29% | viability increase [3] -0.55% | viability [4] 95% | viability [5] 93.9% | inhibition [6] 1.48% | RAM network inhibition [7] 0.91%

COc1ccc(Br)cc1S(=O)(=O)N1CCN=C1C
inactive: growth inhibition [1] -0.525% | growth inhibition [2] -18.3% | viability increase [3] -1.79% | viability [4] 91.1% | viability [5] 83.4% | inhibition [6] 0.79% | RAM network inhibition [7] -0.12%

CCOC(=O)C(C)n1cnc2sc3c(c2c1=O)CCC3 (centres undefined)
inactive: growth inhibition [1] -8.5% | growth inhibition [2] -7.75% | viability increase [3] -1.76% | viability [4] 95.7% | viability [5] 99.6% | inhibition [6] 0.575% | RAM network inhibition [7] 1.15%

Cc1cccn2c(=O)c3cc(C(=O)NC4CCS(=O)(=O)C4)sc3nc12 (centres undefined)
inactive: growth inhibition [1] -6% | growth inhibition [2] 1.39% | viability increase [3] -2.99% | viability [4] 101% | viability [5] 97.2% | inhibition [6] 2.06% | RAM network inhibition [7] 0.09%

COc1ccc(NCCNc2ccc(OC)cc2)cc1
inactive: growth inhibition [1] 5.4% | growth inhibition [2] 7.97% | viability increase [3] -0.82% | viability [4] 58.9% | viability [5] 59.5% | inhibition [6] 0.6% | RAM network inhibition [7] 6.32%

C=C(C)CSc1nnc(-c2ccc(OC)c(OC)c2)n1N
inactive: growth inhibition [1] 11.8% | growth inhibition [2] 7.34% | viability increase [3] -0.31% | viability [4] 96% | viability [5] 99.2% | inhibition [6] -0.36% | RAM network inhibition [7] 3.74%

COc1ccc(N2CCC(CNC(=O)Nc3ccc(C)c(C)c3)C2)cc1 (centres undefined)
inactive: growth inhibition [1] -8.33% | growth inhibition [2] -2.14% | viability increase [3] 1.23% | viability [4] 91.2% | viability [5] 74.8% | inhibition [6] 0.77% | RAM network inhibition [7] 2.95%

CC12CCC(C(=O)N3CCCc4ccccc43)(CC1=O)C2(C)C (centres undefined)
inactive: growth inhibition [1] -15% | growth inhibition [2] -2.7% | viability increase [3] -0.39% | viability [4] 83.6% | viability [5] 87.6% | inhibition [6] 0.94% | RAM network inhibition [7] 0.93%

CSC1=C(C#N)C(c2ccc(C(C)C)cc2)CC(=O)N1 (centres undefined)
inactive: growth inhibition [1] -4.75% | growth inhibition [2] -18.3% | viability increase [3] 0.04% | viability [4] 99.6% | viability [5] 91% | inhibition [6] 2% | RAM network inhibition [7] 1.87%

Nc1cc(=O)[nH]c(SCc2nc3ccccc3n2Cc2ccccc2)n1
inactive: growth inhibition [1] -2.77% | growth inhibition [2] 17% | viability increase [3] -0.14% | viability [4] 90.4% | viability [5] 89% | inhibition [6] 0.71% | RAM network inhibition [7] 6.17%

O=c1[nH]cnc2c1sc(=S)n2-c1ccccc1
inactive: growth inhibition [1] 10.2% | growth inhibition [2] 29.8% | viability increase [3] -0.17% | viability [4] 101% | viability [5] 97.1% | inhibition [6] 1.87% | RAM network inhibition [7] 8.71%

C=CCn1c(NCc2cc(C)ccc2O)nc2ccccc21
inactive: growth inhibition [1] -18.2% | growth inhibition [2] -17.9% | viability increase [3] -2.74% | viability [4] 82.8% | viability [5] 70.6% | inhibition [6] -0.74% | RAM network inhibition [7] 2.04%

O=S(=O)(c1cccs1)N1CCCc2ccccc21
inactive: growth inhibition [1] -13.1% | growth inhibition [2] -18.4% | viability increase [3] -2.75% | viability [4] 83.5% | viability [5] 83.8% | inhibition [6] 1.71% | RAM network inhibition [7] 3.38%
